Results from ChEMBL document CHEMBL1153437, “Inhibition of monoamine oxidase B by N-methyl-2-phenylmaleimides” (Bioorg Med Chem, 2009).
Calls of active or inactive are those of the source. The calls are words filed in the database; no cut-off is given here.

Legend:
[1] = Stability in pH 7.4 sodium phosphate buffer assessed as hydrolysis at 100 uM at 360 mins; format: physicochemical; conditions: read-out: Activity
Method in brief: (§1)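 Compound (100 µM, or 10 µM where stated) in 100 mM sodium phosphate buffer, pH 6.4–8.0, with 4% DMSO, held at 37 °C in quartz cuvettes. UV–vis spectra (230–500 nm) recorded at intervals. Remaining compound was calculated from the loss of absorbance at its longest-wavelength maximum (337–354 nm) using its molar absorptivity; hydrolysis is expressed as percent.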

[2] = Stability in pH 7.4 sodium phosphate buffer assessed as hydrolysis at 10 uM after 30 mins; format: physicochemical; conditions: read-out: Activity; method in brief: as §1
[3] = Stability in pH 6.4 to 8 phosphate buffer at 100 uM up to 360 mins; format: physicochemical; conditions: pH 6.4, 6 h; method in brief: as §1
[4] = Stability in pH 6.4 to 8 phosphate buffer at 100 uM; format: physicochemical; conditions: pH 6.4, 100 µM; method in brief: as §1
[5] = Stability in pH 8 sodium phosphate buffer assessed as hydrolysis at 100 uM at 360 mins; format: physicochemical; conditions: read-out: Activity; method in brief: as §1
[6] = Stability in pH 7 sodium phosphate buffer assessed as hydrolysis at 100 uM at 360 mins; format: physicochemical; conditions: read-out: Activity; method in brief: as §1
[7] = Stability in pH 7.4 sodium phosphate buffer assessed as hydrolysis at 100 uM after 30 mins; format: physicochemical; conditions: read-out: Activity; method in brief: as §1
Papio hamadryas [8] = organism: Papio hamadryas; test: Inhibition of MAO-B in baboon liver microsome assessed as MMDP+ formation at 14 uM up to 60 mins; format: microsomes
Method in brief: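 Baboon liver mitochondria (0.3 mg protein/mL) preincubated with inhibitor (14 µM) in 100 mM sodium phosphate pH 7.4 at 37 °C for 0, 15, 30 or 60 min. Then diluted to 0.15 mg protein/mL (inhibitor 7 µM final) with MMTP 90 µM and incubated 15 min at 37 °C. Perchloric acid stop, MMDP⁺ read at 420 nm; triplicate, mean ± SEM.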

[9] = Inhibition of MAO-B in baboon liver microsome assessed as MMDP+ formation; format: microsomes, Papio hamadryas
Method in brief: (§2)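 Baboon liver mitochondrial fraction (0.15 mg protein/mL) as MAO-B source; substrate MMTP 30–120 µM with varied inhibitor concentrations, 4% DMSO cosolvent. Incubation at 37 °C for 10 min, stopped with perchloric acid, centrifuged; MMDP⁺ read at 420 nm (ε 25,000 M⁻¹). Ki from the x-intercept of a replot of Lineweaver–Burk slopes versus inhibitor concentration; single determination, replot R² ≥0.99.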

Papio hamadryas [10] = organism: Papio hamadryas; test: Competitive inhibition of MAO-B in baboon liver microsome by Lineweaver-Burke plot; format: microsomes; method in brief: as §2
Papio hamadryas [11] = organism: Papio hamadryas; test: Inhibition of MAO-B in baboon liver microsome assessed as MMDP+ formation at 13 uM after 240 mins relative to control; values are per cent of control
Papio hamadryas [12] = organism: Papio hamadryas; test: Inhibition of MAO-B in baboon liver microsome assessed as MMDP+ formation at 13 uM after 120 mins relative to control; values are per cent of control
Papio hamadryas [13] = organism: Papio hamadryas; test: Inhibition of MAO-B in baboon liver microsome assessed as MMDP+ formation at 13 uM after 30 mins relative to control; values are per cent of control
Papio hamadryas [14] = organism: Papio hamadryas; test: Inhibition of MAO-B in baboon liver microsome assessed as MMDP+ formation at 13 uM after 180 mins relative to control; values are per cent of control
Papio hamadryas [15] = organism: Papio hamadryas; test: Inhibition of MAO-B in baboon liver microsome assessed as MMDP+ formation at 13 uM after 60 mins relative to control; values are per cent of control
[16] = biological target: T1, Amine oxidase [flavin-containing] B (Homo sapiens, UniProt P27338); test: Inactivation of human […] assessed as half time at 0.8 mM; conditions: 800 µM
T1 sequence (P27338 whole entry): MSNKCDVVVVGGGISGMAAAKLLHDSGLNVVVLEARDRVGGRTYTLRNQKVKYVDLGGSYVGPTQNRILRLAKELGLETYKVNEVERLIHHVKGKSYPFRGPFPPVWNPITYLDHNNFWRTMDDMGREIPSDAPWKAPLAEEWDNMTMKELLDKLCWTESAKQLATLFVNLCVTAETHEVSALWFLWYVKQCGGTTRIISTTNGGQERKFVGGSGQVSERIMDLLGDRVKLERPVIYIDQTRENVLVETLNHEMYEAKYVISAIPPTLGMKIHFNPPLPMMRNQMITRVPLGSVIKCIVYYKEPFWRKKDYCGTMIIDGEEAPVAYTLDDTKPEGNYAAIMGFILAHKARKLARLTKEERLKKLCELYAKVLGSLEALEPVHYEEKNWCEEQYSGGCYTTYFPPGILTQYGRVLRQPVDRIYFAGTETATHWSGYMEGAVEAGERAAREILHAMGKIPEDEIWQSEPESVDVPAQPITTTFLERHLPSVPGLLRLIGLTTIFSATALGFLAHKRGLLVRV

degraded at 0.5 h, 100 µM [7] [%]	Ki [9] [µM]	SMILES	further results
2.8	3.49	CN1C(=O)C=C(c2ccccc2)C1=O	degraded at 6 h, 100 µM [1]: 31.4%; degraded at 0.5 h, 10 µM [2]: 1%; Activity [3]: Stable; Activity [4]: Stable; degraded at 6 h, 100 µM [5]: 73.8%; degraded at 6 h, 100 µM [6]: 13%; Activity (Papio hamadryas [8]): inactive
40	6.66	CN1C(=O)C=C(c2cccc(Cl)c2)C1=O	Activity (Papio hamadryas [10]): Active; residual activity (Papio hamadryas [11]): 84%; residual activity (Papio hamadryas [12]): 68%; residual activity (Papio hamadryas [13]): 52%; residual activity (Papio hamadryas [14]): 80%; residual activity (Papio hamadryas [15]): 66%
40	5.73	CN1C(=O)C=C(c2cccc(F)c2)C1=O	
		CCN1C(=O)C=CC1=O [N-ETHYLMALEIMIDE]	Time [16]: 8 h
40	8.56	COc1cccc(C2=CC(=O)N(C)C2=O)c1	
40	6.99	CN1C(=O)C=C(c2cccc(Br)c2)C1=O	
40	8.6	Cc1cccc(C2=CC(=O)N(C)C2=O)c1	
40	11	CN1C(=O)C=C(c2cccc(C(F)(F)F)c2)C1=O	
